TPT1 inh: C. albicans TPT1 enzyme inhibition; actives 0.81% (n = 300,000); inhibition, % at 5 µM; recombinant caTPT1, FP RNA substrate dephosphorylation;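 active = inhibition above the mean of all tested compounds plus 3 SD, set per screening campaign, cut at about 24% in these data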;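 note: plate controls were DMSO alone for no effect and ferristatin control at 100 nM for full effect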
proCasp3 act: activates human procaspase-3; P42574; activation, % at 8.5 µM; actives 0.11% (n = 330,000); recombinant procaspase-3 D3A, Ac-DEVD-pNA absorbance 405 nm;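 active = activation above the mean of all tested compounds plus 3 SD, cut at about 21% in these data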;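 note: 0% = DMSO alone and 100% = DMSO wells spiked with extra 5 µM PC-3 D3A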
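Compound: 8.5 µM single point, 0.8% DMSO / Material: Autoprocessing-dead procaspase-3 D3A mutant enzyme / Timing: 1 h preincubation plus 2 h reaction at 25 °C / Medium: Zinc-free HEPES/NaCl buffer with 0.01% Triton X-100 at pH 7.4 / Technique: 405 nm absorbance of p-nitroaniline, reads at 0 and 120 min / Repeats: one well per compound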
IDE cell activ: IDE (human) activation, cell-based | HEK cells, FAbeta-B cleavage, fluorescence polarization; 0% vehicle, 100% cell-free pure enzyme wells | activation, % at 5.96 µM | actives 0.073% (n = 340,000);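 active = activation above the mean of all tested compounds plus 3 SD, set per screening campaign, cut at about 17% in these data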
IDE cell inh: inhibits human insulin-degrading enzyme in HEK cells; inhibition, % at 5.59 µM; actives 0.41% (n = 320,000); P14735; FAbetaB cleavage, fluorescence polarization;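 active = percent inhibition above the average of all tested compounds plus 3 SD, set per screening campaign, cut at about 16% in these data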;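 note: IDE supplied by intact live HEK cells; FP after avidin binding of uncleaved biotin substrate so inhibition keeps polarization high; 0% = DMSO wells and 100% = 60 µM reference IDE inhibitor Ii1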
procasp7 counter: counter-screen for procaspase-3 activators: activators of human procaspase-7; P55210; recombinant procaspase-7, Ac-DEVD-pNA absorbance 405 nm; D23A/D198A/D206A triple mutant, cannot self-cleave; scale: DMSO 0, 5 µM enzyme 100; activation, % at 8.5 µM; actives 0.093% (n = 330,000); AID 463210;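 active = percent activation above the screen-wide mean plus 3 SD, cut at about 25% in these data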
Target sequence (P55210 whole entry D23A/D198A/D206A): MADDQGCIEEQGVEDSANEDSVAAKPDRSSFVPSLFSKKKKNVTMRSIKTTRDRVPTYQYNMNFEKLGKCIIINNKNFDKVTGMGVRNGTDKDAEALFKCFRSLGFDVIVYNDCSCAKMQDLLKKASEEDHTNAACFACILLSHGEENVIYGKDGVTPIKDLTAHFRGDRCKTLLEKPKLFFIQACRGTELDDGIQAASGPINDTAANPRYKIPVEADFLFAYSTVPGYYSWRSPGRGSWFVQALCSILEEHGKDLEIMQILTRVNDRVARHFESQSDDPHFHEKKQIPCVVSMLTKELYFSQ
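signal = Epi-absorbance of released pNA at 405 nm, two timepoints | assay system = Uncleavable procaspase-7 mutant enzyme | reagent = Ac-DEVD-pNA substrate, 400 µM as added | times = 1 h enzyme–compound preincubation and 2 h substrate reaction, both 25 °C | benchmarks = low DMSO alone, high DMSO plus 5 µM PC-7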
caTPT1 confirm: TPT1 (C. albicans) inhibition, confirmation; shares compounds with TPT1 inh; recombinant caTPT1, fluorescence polarization, RNase T1 coupled; inhibition, % at 5 µM; actives 74% (n = 2,400);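 active = inhibition above the primary screen limit, the mean inhibition of all tested compounds plus 3 SD, cut at about 25% in these data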
RNase T1 inh: RNase T1 inhibition in TPT1 counter-screen. inhibition, % at 5 µM. shares compounds with TPT1 inh. actives 83% (n = 2,400). RNase T1 cleavage, fluorescence polarization, 1536-well;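 active = inhibition above the solvent-only control well mean plus 3 SD, limit set per screening run, cut at about 23% in these data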;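 note: plate controls were DMSO wells with enzyme for no effect and wells without RNase T1 for full effect; inhibitors block cleavage so intact labeled substrate keeps polarization high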
Target sequence (P00651 whole entry, looked up): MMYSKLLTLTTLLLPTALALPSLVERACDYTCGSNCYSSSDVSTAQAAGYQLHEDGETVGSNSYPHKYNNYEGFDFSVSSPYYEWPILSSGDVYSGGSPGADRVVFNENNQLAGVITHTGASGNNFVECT
* hit, by the source's call; . = no result shown. This is a sample that favours compounds with a hit; in the whole collection about 1.2% have one here.

SMILES | TPT1 inh | proCasp3 act | IDE cell activ | IDE cell inh | procasp7 counter | caTPT1 confirm | RNase T1 inh
Cc1c(N)c(C(C)(C)C)cc(C(C)(C)C)c1[N+](=O)[O-] | 2 | 7 | -2 | -3 | -11 | . | .
O=C(COc1ccccc1F)Nc1ccc(S(=O)(=O)N2CCCC2)cc1 | . | 7 | 2 | 2 | -6 | . | .
CCOc1ccccc1C(=O)Nc1nccs1 | 27* | 6 | 2 | 4 | 10 | 11 | 13
Cc1ccc2c(nc3s/c(=C/c4cccs4)c(=O)n32)c1C | . | . | 1 | . | . | . | .
COC(=O)[C@H]1[C@H]2C[C@@H]3c4[nH]c5cc(OC)ccc5c4CCN3C[C@H]2C[C@@H](OC(=O)/C=C/c2cc(OC)c(OC)c(OC)c2)[C@@H]1OC | 38* | -1 | 3 | -1 | 2 | 36* | 48*
Cc1ccc(N/C=C/c2onc(C)c2[N+](=O)[O-])cc1 | 49* | -13 | 5 | -2 | -16 | 56* | 68*
CC(C)(C)SCCNC(=O)CN(c1ccc(F)cc1)S(=O)(=O)c1ccccc1 | -1 | 1 | 1 | 2 | 1 | . | .
C=CCN1C(=O)N/C(=C/c2ccc(N3CCOCC3)o2)C1=O | 29* | -8 | . | 7 | -18 | 105* | 113*
CC(C)(C)c1ccc(S(=O)(=O)Nc2noc3ccccc23)cc1 | -3 | 5 | 6 | 0 | -9 | . | .
N=c1oc2cc(O)ccc2cc1C(=O)Nc1nc2ccccc2s1 | 65* | -41 | -6 | 2 | -28 | 70* | 75*
CCOC(=O)C1=C(C)OC(N)=C(C#N)C1c1ccc(O)c(OC)c1 (stereo not drawn) | -1 | 17 | -8 | 9 | 16 | . | .
CCc1c(C#N)c(SCCC(=O)Nc2ccc(OC)cc2)nc2c1C(=O)CC(C)(C)C2 | 2 | -7 | 0 | 3 | -1 | . | .
COc1ccc(CN2CCN(Cc3cc(=O)oc4cc(C)ccc34)CC2)c(OC)c1OC | 26* | -5 | -3 | 1 | 0 | 10 | 13
Cc1nc2ccccc2n1-c1ccccc1 | -1 | -1 | 0 | 2 | 5 | . | .
Cc1cc(NC2C3CC4CC(C3)CC2C4)n2ncnc2n1 (stereo not drawn) | 101* | -2 | -3 | 2 | -5 | 1 | 2
COc1ccc(/C=N/N2C(=O)CSC2=S)cc1 | 7 | -8 | 0 | 2 | -15 | . | .
CC(C)(C)NS(=O)(=O)c1cc(C(=O)Nc2sccc2C#N)ccc1Cl | 36* | -3 | -3 | 12 | 7 | 32* | 43*
Cc1ccc(N=Cc2sc(O)c3ccccc23)c(C)c1 | 117* | -16 | -8 | 6 | -16 | 80* | 94*
COc1ccc(C)cc1NC(=O)c1cccc(-c2ccc(OC(C)=O)cc2)c1 | -2 | 3 | 3 | -1 | 2 | . | .
CC1CCN(c2ccccc2NC(=O)c2ccc(Br)o2)CC1 | -2 | -2 | -2 | 1 | 1 | . | .
CC(C)C1Cc2ccccc2-c2[nH]c(=S)[nH]c(=O)c21 (stereo not drawn) | -1 | -2 | . | -2 | -8 | . | .
O=c1sc2ccccc2c(N2CCOCC2)c1[N+](=O)[O-] | -5 | -1 | 9 | -3 | -13 | . | .
CCc1cc2c(SCc3nc4sc(C(C)=O)c(C)c4c(=O)[nH]3)ncnc2s1 | 37* | 6 | -3 | 7 | -3 | 33* | 50*
O=[N+]([O-])c1ccc(-c2nc(-c3cccs3)c(-c3cccs3)[nH]2)cc1 | 63* | -15 | 2 | 5 | -13 | 60* | 77*
O=C(O)c1cc(-c2ccco2)nn1-c1cccc(Cl)c1 | 29* | -21 | 3 | 9 | -38 | 25* | 32*
CN1C[C@H]2CON(C)[C@H]2C[C@H]1c1cccc(-c2ccccc2)c1 | . | . | 4 | . | . | . | .
